Bioassay records (PubChem BioAssay)
miR-122 sensor: miR-122 Renilla sensor signal increase in Huh7, primary screen, miR-122 inhibitor project, cell-based, single point, plate reader | Huh7 miR-122 Renilla luciferase sensor, 48 h; neutral wells = 0, positive control = 100 | activation (reporter increase), % at 12.5 µM | 340,000 tested, 0.3% active | AID 602342, 2012;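 active = mean replicate activation score at least 90 and every replicate individually at or above 90; inconclusive = only one of the two criteria met; inactive = neither criterion met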;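 also: higher luciferase means less miR-122 activity so hits act as miR-122 inhibitors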
Ecoli rRNA inh: reduced GFP signal of wild-type E. coli, primary screen, bacterial rRNA inhibitor project, GFP/RFP fluorescence, OD600, single point. GFP signal change (wild-type ribosome), % (no concentration beside the values). 350,000 tested, 1.6% active. E. coli WT GFP vs humanized-ribosome RFP mutants, 24 h; stronger effect = lower value; DMSO median 0, no signal -100;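 active = significant combined selectivity score with lowered wild-type GFP, culture density cut under 30%, mutant RFP and density less affected; inactive = any of these conditions unmet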
INS-1E GSIS act: GLuc luminescence reporter in INS-1E cells, primary screen for activators of glucose-dependent secretion of insulin | activation, % at 16.6 µM | 370,000 tested, 0.61% active | AID 743287, 2014 | INS-1E GLuc reporter insulin secretion, 2-3 h;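 active = lowest replicate activation of at least 40%, so every replicate reaches that level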;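 also: 0% = median of neutral control wells and 100% = median of IBMX positive control wells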
CFTR F508del cor: F508del CFTR correction, initial screen, CFBE line, single point. AID 720511, 2013. CFBE cells, YFP halide quenching; stimulated with forskolin plus potentiator P3; % fluorescence drop versus neutral controls. activity (quench increase), % at 7.58 µM. 350,000 tested, 0.36% active;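 active = mean added fluorescence quench of at least 8% versus neutral control, with both replicates also reaching 8%; inconclusive = only one of the mean or replicate conditions met; inactive = mean below 8% and not both replicates reaching 8%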;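 also: cells transiently co-express mutant CFTR-F508del with the halide-sensitive YFP; corrector assay measuring rescue of mutant channel to the surface after 24 h compound exposure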
Cneo AK release: Cryptococcus neoformans cell lysis inducers, primary screen, AK release luminescence, single concentration; 360,000 tested, 0.2% active; C. neoformans lysis, adenylate kinase release luminescence, 4 h; normalised: neutral wells 0, clomiphene wells 100; lysis activity, % at 15 µM;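 active = mean lysis activity across replicates of at least 80%, whatever share of replicates individually reach that level; inactive = mean lysis activity below 80%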
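Assay system: Cryptococcus neoformans yeast cells / Dosing: single-point compound dose / Timing: 4 h at 37 °C static, read 1 h later / Measured by: luminescence of released adenylate kinase using an AK detection reagent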
HIV Env fusion: inhibitors of HIV-1 Env-driven cell-cell fusion, primary screen, HeLa-JRFL effector, CEM21 target cells, luciferase; 360,000 tested, 1.1% active; AID 651610, 2012; inhibition, % at 12.3 µM;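 active = mean replicate inhibition score of at least 50 and every replicate individually at or above 50; inconclusive = only one of the two criteria met; inactive = mean below 50 and not all replicates reaching 50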;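 also: 0% = plate neutral controls and 100% = maraviroc near 300 nM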
The depositor's hits bear a star; i = inactive; ? = inconclusive; nt = no result given; [ ] = dose if it differs, or a comment. This is a sample that favours compounds with a hit; in the whole collection about 3.1% have one here.

SMILES	miR-122 sensor	Ecoli rRNA inh	INS-1E GSIS act	CFTR F508del cor	Cneo AK release	HIV Env fusion
CN(c1ccc(C(=O)N2CCN(Cc3ccccc3)CC2)cc1)S(=O)(=O)c1ccccc1	10	1	56*	2	2	27
Cc1ccc(NS(=O)(=O)c2cc(C(=O)N3CCN(C)CC3)ccc2C)cc1	9	nt	nt	nt	2	nt
C[C@@]12C(=O)N(Cc3ccco3)CC(=O)N1[C@H]1c3cc(Cl)ccc3OC[C@@H]1[C@@H]2c1ccccc1	-7	5	-18	1	-1	16
CCOC(=O)c1sc2nc(C)nc(N3CCCCC3C)c2c1C (stereo not given)	-5	-26*	7	-1	nt	22
CCN=C1S/C(=C\c2sccc2C)C(=O)N1CC	-14	-14	63*	3	nt	8
O=C1CC(Sc2nnc(-c3ccccc3)o2)C(=O)N1c1ccccc1 (stereo not given)	-1	nt	86*	nt	0	-48
CCN(CC)C1=CC2=CC(=C(C#N)C#N)CCC2CC1 (stereo not given)	nt	96	-6	40*	nt	9
CS(=O)(=O)N1CCc2cc(-c3csc(NC(=O)Cc4cccs4)n3)ccc21	-2	nt	nt	nt	-2	76*
CC1c2[nH]c3ccccc3c2CCN1S(C)(=O)=O (stereo not given)	-4	nt	nt	nt	4	8
COc1cc2c(c(OC)c1OC)-c1ccc(OC)c(=O)cc1[C@@H](NC(C)=O)CC2	66	8	14	-2	0	-59
C[C@H](CO)N1C[C@H](C)[C@H](CN(C)Cc2ccc(C(=O)Nc3ccccc3N)cc2)Oc2ccc(NS(=O)(=O)c3cccs3)cc2CC1=O	104*[16.7 µM]	-8	16	5	-3	-86[16.7 µM]
Cc1ccc(F)cc1S(=O)(=O)N[C@@H]1CCN(C(=O)c2ccc(OC(C)C)cc2)C1	nt	nt	nt	0	0	-1[16.7 µM]
C/C=C/c1ccc([C@@H]2[C@H](CO)N(Cc3cncnc3)C23CN(C(=O)COC)C3)cc1	nt	4	19	-4	nt	nt
CC(=O)c1ccc(NC(=O)COC(=O)c2c3c(nc4ccccc24)/C(=C\c2cccs2)CCC3)cc1	nt	2	5	9.1*	nt	-7
C[C@@H]1CCCCO[C@@H](CN(C)Cc2ccc3c(c2)OCO3)[C@@H](C)CN([C@H](C)CO)C(=O)c2cc(NS(=O)(=O)c3ccc(F)cc3)ccc2O1	-2[16.7 µM]	10	-19	3	113*	-14[16.7 µM]
CC(=O)Nc1cccc(NC(=O)CSc2nc3ccccc3o2)c1	nt	nt	nt	nt	nt	14
COc1ccc(CCN(C)C(=O)c2oc3ccccc3c2C)cc1OC	-6	-6	105*	0	-2	8
C/C(=N/NC(=O)c1ccc(Br)s1)c1ccncc1	nt	2	50*	5	0	-12
COc1ccc2[nH]c(C(=O)N/N=C/c3ccc(OC)c(O)c3)cc2c1	nt	-42	-3	11*	nt	-468
Cc1ccccc1Cc1c(C)nc2c(C(=O)N3CCN(Cc4ccc5c(c4)OCO5)CC3)cnn2c1C	3	nt	nt	nt	0	60*
COc1ccc(C2C(C#N)=C(C)NC3=C2C(=O)c2ccccc23)cc1 (stereo not given)	-4	0	7	nt	3	9
C[C@@H]1CN([C@H](C)CO)C(=O)Cc2cc(NS(=O)(=O)c3ccccc3)ccc2O[C@@H]1CN(C)C(=O)Nc1ccc(C(F)(F)F)cc1	56[16.7 µM]	-1	-16	0	nt	-7[16.7 µM]
Cc1noc(C)c1S(=O)(=O)Nc1ccc2c(c1)CC(=O)N([C@@H](C)CO)C[C@H](C)[C@H](CN(C)S(C)(=O)=O)O2	11[16.7 µM]	2	10	-1	1	4[16.7 µM]
COc1ccc(Nc2cc(C)nc3ccccc23)cc1	-1	28	42*	-2	3	nt
O=C(Nc1ccc(Cl)cn1)C1CCCN1S(=O)(=O)c1cccc2ccccc12 (stereo not given)	1	nt	nt	nt	-5	70*
SMILES	miR-122 sensor	Ecoli rRNA inh	INS-1E GSIS act	CFTR F508del cor	Cneo AK release	HIV Env fusion
CCCNC(=O)Nc1ccc2c(c1)OC[C@H](C)N(C(=O)C1CCCCC1)C[C@H](C)[C@@H](OC)CN(C)C2=O	nt	-4	-16	3	nt	nt
Cc1ccc(-n2nnnc2SCC(=O)c2c(N)n(CC(C)C)c(=O)n(C)c2=O)cc1	24	nt	-8	nt	1	59*
CCOC(=O)N1CCN(C(=O)COc2cccc3c2CCN(Cc2ccccc2F)C3=O)CC1	nt	nt	nt	nt	nt	29
COc1cc(C(=O)NNC(=S)NC(=O)/C=C/c2ccccc2)cc(OC)c1OC	10	-15*	-1	nt	0	7
O=C(NCCN1CCCCC1)[C@H]1N[C@H]2c3ccc(-c4cccnc4)c(=O)n3C[C@H]2[C@@H]1CO	nt	2	14	nt	2	-3[16.7 µM]
CCCCNc1cc(Cl)nc(N)n1	-6	-2	58*	0	-1	-18
COc1ccc(N(CC(=O)NCCSC2CCCCC2)S(=O)(=O)c2ccc(C)cc2)cc1	-3	nt	nt	0	2	33
COc1ccc(C(=O)Nc2ccc(NC(C)=O)cc2)cc1S(=O)(=O)N1CCCC1	-4	-33*	-3	-1	-2	-7
Cc1ccc(Oc2ccc(S(=O)(=O)N3CCOCC3)cc2C(N)=O)cc1C	nt	-23*	-3	-2	9	-14
O=C(NCCN1CCCC1)[C@@H]1[C@@H](CO)[C@@H]2Cn3c(cccc3=O)[C@H]1N2C(=O)NC1CCCC1	nt	8	5	-2	nt	nt
Cc1cc(C)c(S(=O)(=O)NCCc2ccncc2)c(C)c1	0	6	-1	-1	-1	-19
C[C@H](CO)N1C[C@H](C)[C@H](CN(C)S(=O)(=O)c2cn(C)cn2)Oc2ccc(NC(=O)Cc3ccccc3)cc2C1=O	-5[16.7 µM]	0	14	1	-3	nt
CC(C)(C)c1ccc(OCC(=O)NCC(c2cccs2)N2CCOCC2)cc1 (stereo not given)	1	2	-6	2	-2	62*
N#C[C@@H]1[C@H](c2ccccc2-c2ccccc2F)[C@H](CO)N1C(=O)C1CCOCC1	nt	-2	17	-2	nt	nt
CCN(CC)C(=O)c1cccc(-c2csc(C(O)c3ccco3)n2)c1 (stereo not given)	-1	2	nt	-2	4	-13
C[C@H]1CN([C@@H](C)CO)C(=O)c2c(c3ccccc3n2C)-c2ccccc2CO[C@H]1CN(C)C(=O)Nc1ccccc1	nt	-2	-13	1	-1	nt
Fc1ccccc1Cn1cc(C(=S)N2CCOCC2)c2ccccc21	247*	-20	5	0	12	6
O=[N+]([O-])c1ccccc1S(=O)(=O)Oc1ccc(/C=N/n2cnnc2)cc1	nt	nt	14	nt	nt	nt
O=C(C[C@H]1CC[C@H](NC(=O)Nc2cc(F)ccc2F)[C@H](CO)O1)Nc1ccc(-c2ccccc2)cc1	nt	-5	-18	2	-1	-5[16.7 µM]
CC(=O)Nc1cccc2c1O[C@H](CN(C)S(C)(=O)=O)[C@H](C)CN(C)C2=O	nt	-3	4	nt	nt	nt
O=C(Cc1cccc2ccccc12)NCCOc1ccccc1F	-1	-39*	-11	1	10	12
